Experimental data collected from several papers.
Each line is one published result; the experiments were not run side by side.
CDK7 with cyclin H: Cyclin-dependent kinase 7, with cyclin H (CDK7, Homo sapiens, UniProt P50613)
CDK7: Cyclin-dependent kinase 7 (CDK7, Homo sapiens, UniProt P50613)

Compound | target | effect on | action | method | tested at | measurement | value
O=c1cc(-c2ccccc2)oc2cc(O)cc(O)c12 | CDK7 with cyclin H | enzyme activity | inhibitor | ADP detection | 10 µM | inhibition | 58.8%
COc1cc(-c2cc(-c3ccc(N4CCNCC4)cc3)cnc2C)cc(OC)c1OC | CDK7 | enzyme activity | inhibitor | – | 0.1 µM | inhibition | 0%
CCCCNc1ncc2c(-c3ccc(F)cc3)nn(C[C@H]3CC[C@H](N)CC3)c2n1 | CDK7 | target engagement in cells | inhibitor | chemoproteomics | 20 mM | inhibition | 31.5%
CN1CCN(c2cnc3c(C4CCN(C(=O)c5ccc(OC(F)(F)F)cc5N)CC4)ncnc3c2)CC1 | CDK7 | cell-free assay | – | competition with immobilised ligand | 1 µM | remaining binding | 89%
CNC(=O)c1cc(Oc2ccc(NC(=O)Nc3ccc(Cl)c(C(F)(F)F)c3)cc2)ccn1 | CDK7 with cyclin H | enzyme activity | inhibitor | – | 0.3 µM | inhibition | -3%
COc1cc2oc(-c3ccccc3)cc(=O)c2c(OC)c1OC | CDK7 with cyclin H | enzyme activity | inhibitor | ADP detection | 10 µM | inhibition | 22.4%
C[C@H](c1ccnc(Nc2nc3ccc(-c4cc(N(C)C)ncn4)cc3[nH]2)c1)N1CCN(C(=O)CC(F)(F)F)CC1 | CDK7 | cell-free assay | – | competition with immobilised ligand | 0.1 µM | remaining binding | 93%
CN1C(=N)N(C)/C(=C/c2c[nH]c3ccccc23)C1=O | CDK7 with cyclin H | enzyme activity | inhibitor | ADP detection | 10 µM | inhibition | 34.1%
Cc1cc(NC(=O)c2cccc3cc(-c4cccc5[nH]nc(N)c45)ccc23)ccc1F | CDK7 | enzyme activity | inhibitor | – | 0.1 µM | activity vs control | 117%
Cc1cc(NC(=O)c2cccc(S(F)(F)(F)(F)F)c2)cc(-n2ccn3nc(-c4cccnc4)cc23)c1 | CDK7 | cell-free assay | – | competition with immobilised ligand | 1 µM | remaining binding | 100%
COC(=O)C1=CO[C@@H](C)[C@H]2CN3CCc4c([nH]c5ccccc45)[C@@H]3C[C@H]12 | CDK7 with cyclin H | enzyme activity | inhibitor | ADP detection | 10 µM | inhibition | -41.8%
CC(C)(C)c1nc(-c2cccc(NS(=O)(=O)c3c(F)cccc3F)c2F)c(-c2ccnc(N)n2)s1 | CDK7 with cyclin H | enzyme activity | inhibitor | radiometric | 1 µM | remaining activity | 109%
Cn1cnc(Br)c1C1=CN(c2ncnc3[nH]cnc23)CCS1 | CDK7 | enzyme activity | inhibitor | radiometric | 2 µM | inhibition | 44.3%
Cn1cc2c3ccccc3nc-2c2ccccc21 | CDK7 with cyclin H | enzyme activity | inhibitor | ADP detection | 10 µM | inhibition | 38.3%
COc1cc2ncnc(Nc3ccc(F)c(Cl)c3)c2cc1OCCCN1CCOCC1 | CDK7 with cyclin H | cell-free assay | – | – | 0.5 µM | remaining signal | 105%
CC(=O)Nc1c(C(C)=O)c(=O)n(C)c2nc(-c3ccc(Cl)cc3Cl)c(-c3ccc(Cl)cc3)cc12 | CDK7 | cell-free assay | – | competition with immobilised ligand | 1 µM | remaining binding | 100%
Cc1ccc(C(=O)Nc2ccc(CN3CCN(C)CC3)c(C(F)(F)F)c2)cc1C#Cc1cnc2cccnn12 | CDK7 | enzyme activity | inhibitor | – | 23.5 nM | remaining activity | 47%
CC(C)c1ccc(NC(=O)c2cccs2)c(-c2nc3ccccc3[nH]c2=O)c1 | CDK7 | enzyme activity | inhibitor | – | 1 µM | activity vs control | 85%
COc1ccc(-c2coc3cc(O)cc(O)c3c2=O)cc1 | CDK7 with cyclin H | enzyme activity | inhibitor | ADP detection | 10 µM | inhibition | 41.3%
O=C(Nc1cnn(-c2csc(C(=O)NC3COC3)c2)c1)Nc1ccccc1Cl | CDK7 with cyclin H | enzyme activity | inhibitor | – | 5 µM | remaining activity | 99.7%
CCS(=O)(=O)c1cc2cc(C[C@@](O)(CC(C)(C)c3ccc(F)cc3C(N)=O)C(F)(F)F)[nH]c2cn1 | CDK7 | cell-free assay | – | competition with immobilised ligand | 1 µM | remaining binding | 99%
CCCCCC[C@@H](C)/C=C(C)/C=C/C(=O)N[C@H]1CC2(O[C@H]1O)[C@@H]1O[C@@H]1C(=O)[C@@H]1O[C@@H]12 (stereo partly drawn) | CDK7 with cyclin H | enzyme activity | inhibitor | ADP detection | 10 µM | inhibition | -18.5%
CNC(=O)c1ccc(Nc2ncc(C(F)(F)F)c(NCc3nccnc3N(C)S(C)(=O)=O)n2)cc1 | CDK7 | cell-free assay | – | competition with immobilised ligand | 0.1 µM | remaining binding | 59%
Nc1ncnc2occ(-c3ccc(NC(=O)Nc4cc(C(F)(F)F)ccc4F)cc3)c12 | CDK7 | cell-free assay | inhibitor | – | 20 µM | remaining signal | 0.9%
CO[C@@H](C)c1c(Nc2ccc([C@@H](N(C)C(=O)C3CCS(=O)(=O)CC3)C(F)(F)F)cc2)cnc2cc(Cl)nn12 | CDK7 | cell-free assay | – | competition with immobilised ligand | 1 µM | remaining binding | 100%
O=C1C[C@@H](c2ccc(O)c(O[C@@H]3O[C@H](CO)[C@@H](O)[C@H](O)[C@H]3O)c2)Oc2cc(O[C@@H]3O[C@H](CO)[C@@H](O)[C@H](O)[C@H]3O)ccc21 | CDK7 with cyclin H | enzyme activity | inhibitor | ADP detection | 10 µM | inhibition | 36.6%
CCN(CC)CCNC(=O)c1c(C)[nH]c(/C=C2\C(=O)Nc3ccc(F)cc32)c1C | CDK7 with cyclin H | cell-free assay | – | – | 0.5 µM | remaining signal | 73.4%
Cc1ccc(C(=O)NCc2ccsc2)cc1C#Cc1cn(C(C)C)c2ncnc(N)c12 | CDK7 | enzyme activity | inhibitor | – | 1 µM | activity vs control | 94%
CNC(=O)Nc1ccc2c(c1)[C@@]1(CC2)OC(=O)N(CC(=O)N(Cc2ccc(F)cc2)[C@@H](C)C(F)(F)F)C1=O | CDK7 | cell-free assay | – | competition with immobilised ligand | 1 µM | remaining binding | 76%
COc1cc(Nc2c(C#N)cnc3cc(OCCCN4CCN(C)CC4)c(OC)cc23)c(Cl)cc1Cl | CDK7 with cyclin H | cell-free assay | – | – | 0.5 µM | remaining signal | 113%
